Calls of active or inactive are those of the source. No cut-off for these calls is given here.
How the values were obtained:
[1] = tested on: Mus musculus; assay: Neurotoxicity in mouse assessed as inability to maintain equilibrium on rotarod at 300 mg/kg, ip after 2 hrs using rotarod test; format: toxicity, organism-based; design: dose 300 mg/kg, route intraperitoneal; details: in vivo
Procedure, shortened: (§1)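 Drug given ip to mice as a suspension in 0.5% methylcellulose. At the stated time after dosing, each mouse was placed on a 1 inch knurled rod turning at 6 rpm. Neurotoxicity = inability to stay balanced at least 1 min in each of three trials. Scored as animals toxic/animals tested in small groups.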

[2] = tested on: Mus musculus; assay: Neurotoxicity in mouse assessed as inability to maintain equilibrium on rotarod at 300 mg/kg, ip after 4 hrs using rotarod test; format: toxicity, organism-based; design: dose 300 mg/kg, route intraperitoneal; details: in vivo; procedure, shortened: as §1
[3] = tested on: Mus musculus; assay: Neurotoxicity in mouse assessed as inability to maintain equilibrium on rotarod at 300 mg/kg, ip after 0.5 hrs by rotarod test; format: toxicity, organism-based; design: dose 300 mg/kg, route intraperitoneal; details: in vivo; procedure, shortened: as §1
[4] = species: Mus musculus; assay: Protective index, ratio of TD50 for neurotoxicity in mouse to ED50 for inhibition of maximal electroshock-induced seizures in mouse; format: functional
[5] = tested on: Mus musculus; assay: Neurotoxicity in mouse assessed as inability to maintain equilibrium on rotarod at 100 mg/kg, ip after 0.5 hrs by rotarod test; format: toxicity, organism-based; design: dose 100 mg/kg, route intraperitoneal; details: in vivo; procedure, shortened: as §1
[6] = tested on: Mus musculus; assay: Neurotoxicity in mouse assessed as inability to maintain equilibrium on rotarod at 300 mg/kg, ip after 0.25 hrs using rotarod test; format: toxicity, organism-based; design: dose 300 mg/kg, route intraperitoneal; details: in vivo; procedure, shortened: as §1
[7] = tested on: Mus musculus; assay: Neurotoxicity in ip dosed mouse assessed as inability to maintain equilibrium on rotarod by rotarod test; format: toxicity, organism-based; details: in vivo
Procedure, shortened: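 Mice dosed ip with a suspension in 0.5% methylcellulose, then placed on a 1 inch knurled plastic rod rotating at 6 rpm. Toxicity = failure to keep equilibrium for at least 1 min in each of three trials.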

[8] = tested on: Mus musculus; assay: Anticonvulsant activity in ip dosed mouse assessed as protection against maximal electric shock-induced seizures; format: functional
[9] = tested on: Mus musculus; assay: Neurotoxicity in mouse assessed as inability to maintain equilibrium on rotarod at 300 mg/kg, ip after 0.5 hrs using rotarod test; format: toxicity, organism-based; design: dose 300 mg/kg, route intraperitoneal; details: in vivo; procedure, shortened: as §1
[10] = tested on: Mus musculus; assay: Anticonvulsant activity in mouse assessed as protection against maximal electric shock-induced seizures at 30 mg/kg, ip after 0.5 hrs; format: functional, organism-based; design: dose 30 mg/kg
Procedure, shortened: (§2)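 Phase I maximal electroshock screen in mice. Compound given ip as a suspension in 0.5% methylcellulose at 30, 100 or 300 mg/kg, tested at 30 min and 4 h. Small groups (1–8); result is number protected/number tested.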

[11] = tested on: Rattus norvegicus; assay: Anticonvulsant activity in rat assessed as protection against maximal electric shock-induced seizures at 30 mg/kg, po after 0.5 hrs; format: functional, organism-based; design: dose 30 mg/kg
Procedure, shortened: (§3)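 MES test in rats dosed orally at 30 mg/kg as a suspension in 0.5% methylcellulose, read at 0.25–4 h. Four rats per time point; result is protected/tested.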

[12] = tested on: Rattus norvegicus; assay: Anticonvulsant activity in rat assessed as protection against maximal electric shock-induced seizures at 30 mg/kg, po after 4 hrs; format: functional, organism-based; design: dose 30 mg/kg; procedure, shortened: as §3
[13] = tested on: Rattus norvegicus; assay: Anticonvulsant activity in rat assessed as protection against maximal electric shock-induced seizures at 30 mg/kg, po after 1 hr; format: functional, organism-based; design: dose 30 mg/kg; procedure, shortened: as §3
[14] = tested on: Mus musculus; assay: Anticonvulsant activity against subcutaneous pentylenetetrazole-induced seizures in mouse at 100 mg/kg, ip after 4 hrs; format: functional, organism-based; design: dose 100 mg/kg
Procedure, shortened: (§4)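 Phase I screen in mice. Compound given ip as a suspension in 0.5% methylcellulose, read at 30 min and 4 h. Pentylenetetrazole 85 mg/kg in 0.9% NaCl was injected sc into the posterior midline and animals watched ≥30 min. Protection meant no clonic spasm lasting ≥5 s. Groups of 1–8 animals; result is protected/tested.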

[15] = tested on: Mus musculus; assay: Anticonvulsant activity against subcutaneous pentylenetetrazole-induced seizures in mouse at 30 mg/kg, ip after 4 hrs; format: functional, organism-based; design: dose 30 mg/kg; procedure, shortened: as §4
[16] = tested on: Mus musculus; assay: Anticonvulsant activity in mouse assessed as protection against maximal electric shock-induced seizures at 100 mg/kg, ip after 4 hrs; format: functional, organism-based; design: dose 100 mg/kg; procedure, shortened: as §2
[17] = tested on: Mus musculus; assay: Anticonvulsant activity in mouse assessed as protection against maximal electric shock-induced seizures at 300 mg/kg, ip after 0.5 hrs; format: functional, organism-based; design: dose 300 mg/kg; procedure, shortened: as §2
[18] = tested on: Mus musculus; assay: Anticonvulsant activity in mouse assessed as protection against maximal electric shock-induced seizures at 30 mg/kg, ip after 4 hrs; format: functional, organism-based; design: dose 30 mg/kg; procedure, shortened: as §2
[19] = tested on: Mus musculus; assay: Anticonvulsant activity against subcutaneous pentylenetetrazole-induced seizures in mouse at 100 mg/kg, ip after 0.5 hrs; format: functional, organism-based; design: dose 100 mg/kg; procedure, shortened: as §4
[20] = tested on: Mus musculus; assay: Anticonvulsant activity against subcutaneous pentylenetetrazole-induced seizures in mouse at 300 mg/kg, ip after 0.5 hrs; format: functional, organism-based; design: dose 300 mg/kg; procedure, shortened: as §4
[21] = tested on: Mus musculus; assay: Anticonvulsant activity in mouse assessed as protection against maximal electric shock-induced seizures at 100 mg/kg, ip after 0.5 hrs; format: functional, organism-based; design: dose 100 mg/kg; procedure, shortened: as §2
[22] = tested on: Mus musculus; assay: Anticonvulsant activity against subcutaneous pentylenetetrazole-induced seizures in mouse at 30 mg/kg, ip after 0.5 hrs; format: functional, organism-based; design: dose 30 mg/kg; procedure, shortened: as §4
[23] = tested on: Mus musculus; assay: Anticonvulsant activity against subcutaneous pentylenetetrazole-induced seizures in mouse at 300 mg/kg, ip after 4 hrs; format: functional, organism-based; design: dose 300 mg/kg; procedure, shortened: as §4
[24] = tested on: Mus musculus; assay: Anticonvulsant activity in mouse assessed as protection against maximal electric shock-induced seizures at 300 mg/kg, ip after 4 hrs; format: functional, organism-based; design: dose 300 mg/kg; procedure, shortened: as §2
[25] = tested on: Rattus norvegicus; assay: Anticonvulsant activity in rat assessed as protection against maximal electric shock-induced seizures at 30 mg/kg, po after 2 hrs; format: functional, organism-based; design: dose 30 mg/kg; procedure, shortened: as §3

SMILES: Cc1cccc(C)c1OCC(=O)NC1CCCCC1O.Cl (racemic; 4)
- Activity [1]: Non-toxic
- Activity [2]: Non-toxic
- Activity [3]: Non-toxic
- Ratio TD50/ED50 [4]: 1.493
- Activity [5]: Non-toxic
- Activity [6]: Toxic
- TD50 [7]: 117.73 mg/kg
- ED50 [8]: 78.83 mg/kg
- Activity [9]: Toxic

SMILES: Cc1cccc(C)c1OCC(=O)NC1CCCCC1O (racemic; 4)
- Activity [10]: inactive
- Activity [11]: inactive
- Activity [12]: inactive
- Activity [13]: inactive
- Activity [14]: inactive
- Activity [15]: inactive
- Activity [16]: inactive
- Activity [17]: Active
- Activity [18]: inactive
- Activity [19]: inactive
- Activity [20]: inactive
- Activity [21]: inactive
- Activity [22]: inactive
- Activity [23]: inactive
- Activity [24]: inactive
- Activity [25]: inactive
